How the values were obtained:
[1] = molecular target: T1, Adenosine receptor A1 (Homo sapiens) (UniProt P30542); assay: Displacement of [3H]DPCPX from recombinant human A1 adenosine receptor expressed in CHO cell membranes at 1 uM measured after 60 mins by liquid scintillation counting method relative to control; details: Membrane
T1 sequence (whole entry): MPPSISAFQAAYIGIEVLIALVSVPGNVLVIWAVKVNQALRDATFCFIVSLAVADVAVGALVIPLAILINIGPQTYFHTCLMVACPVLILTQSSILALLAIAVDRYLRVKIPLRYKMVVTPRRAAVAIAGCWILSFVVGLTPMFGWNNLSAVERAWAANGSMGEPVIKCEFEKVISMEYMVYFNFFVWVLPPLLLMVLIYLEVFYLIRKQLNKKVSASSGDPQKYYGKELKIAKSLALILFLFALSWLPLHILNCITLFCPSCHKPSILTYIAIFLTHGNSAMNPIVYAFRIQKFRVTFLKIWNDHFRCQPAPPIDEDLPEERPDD
How it was run: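 Membranes from CHO cells expressing recombinant hA1 (40 μg/tube) were incubated with 2 nM [3H]DPCPX and test compound at 1 μM in 50 mM Tris-HCl (pH 7.4, 10 mM MgCl2) for 60 min at 25°C. Bound radioligand was separated by GF/B filtration and counted by liquid scintillation. Results are given as percent inhibition of specific binding.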

MCF7 = assay: Antiproliferative activity against human MCF7 cells assessed as reduction in cell viability measured after 24 to 48 hrs by MTT assay; format: functional, cell-based
How it was run: (§1)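 Cells seeded per well 24 h before treatment: HEK293 at 5.10^4, MCF7 at 4.10^4, U87MG at 10^5. Compounds were dissolved in DMSO (less than 1%) and diluted in DMEM, then incubated 24 and 48 h. Cells were washed with D-PBS and given MTT (from a 5 mg/mL stock) for 4 h, dissolved in DMSO, read at 540 nm. % viability = sample/control absorbance ×100. At least three independent experiments.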

U-87 MG [2] = assay: Antiproliferative activity against human U-87 MG cells assessed as reduction in cell viability measured after 24 to 48 hrs by MTT assay; format: functional, cell-based, U-87MG ATCC; how it was run: as §1
U-87 MG [3] = assay: Antiproliferative activity against human U-87 MG cells assessed as cell viability at 5 uM measured after 24 to 48 hrs by MTT assay relative to control; format: functional, U-87MG ATCC; details: time 24-48 hrs, read-out: Activity; how it was run: as §1
U-87 MG [4] = assay: Antiproliferative activity against human U-87 MG cells assessed as cell viability at 10 uM measured after 24 to 48 hrs by MTT assay relative to control; format: functional, U-87MG ATCC; details: time 24-48 hrs, read-out: Activity; how it was run: as §1
[5] = (§2) Cytotoxicity against HEK293 cells assessed as cell viability at 100 uM measured after 24 to 48 hrs by MTT assay relative to control; format: cell-based; details: human, HEK293 cells, time 24-48 hrs, read-out: Activity; how it was run: as §1
[6] = molecular target: 3',5'-cyclic-AMP phosphodiesterase 4B (Homo sapiens, UniProt Q07343); assay: Inhibition of recombinant human PDE4B using […] as substrate measured after 90 mins by colorimetric assay
How it was run: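 Recombinant human PDE4 was incubated with 0.5 μM 5′-cGMP plus 5′-nucleotidase for 90 min at 30°C. The reaction was stopped with termination buffer for 20 min at room temperature, and released phosphate was read at OD 620 nm. IC50 was determined from 6 inhibitor concentrations. Compound stocks were in DMSO (less than 1%), with at least triplicate runs, mean ± SD.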

U-87 MG [7] = assay: Antiproliferative activity against human U-87 MG cells assessed as cell viability at 50 uM measured after 24 to 48 hrs by MTT assay relative to control; format: functional, U-87MG ATCC; details: time 24-48 hrs, read-out: Activity; how it was run: as §1
U-87 MG [8] = assay: Antiproliferative activity against human U-87 MG cells assessed as cell viability at 100 uM measured after 24 to 48 hrs by MTT assay relative to control; format: functional, U-87MG ATCC; details: time 24-48 hrs, read-out: Activity; how it was run: as §1
[9] = molecular target: Adenosine receptor A2a (Homo sapiens) (UniProt P29274); assay: Displacement of [3H]ZM241385 from recombinant human A2A adenosine receptor expressed in HEK293 cell membranes at 1 uM measured after 60 mins by liquid scintillation counting method relative to control; details: Membrane
How it was run: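 HEK293 membranes expressing hA2A (20 μg/tube) were incubated with 15 nM [3H]ZM241385 and 1 μM test compound for 60 min at 25°C in 50 mM Tris-HCl, pH 7.4, 10 mM MgCl2. The reaction was stopped by GF/B filtration, followed by scintillation counting. Read-out was percent inhibition of specific binding.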

HEK293 [10] = assay: Cytotoxicity against HEK293 cells assessed as reduction in cell viability measured after 24 to 48 hrs by MTT assay; format: cell-based; details: Homo sapiens; how it was run: as §1
[11] = molecular target: T2, Adenosine receptor A2b (Homo sapiens) (UniProt P29275); assay: Displacement of [3H]ZM241385 from A2B adenosine receptor (unknown origin) at 10 uM measured after 60 mins by liquid scintillation counting method relative to control
T2 sequence (whole entry): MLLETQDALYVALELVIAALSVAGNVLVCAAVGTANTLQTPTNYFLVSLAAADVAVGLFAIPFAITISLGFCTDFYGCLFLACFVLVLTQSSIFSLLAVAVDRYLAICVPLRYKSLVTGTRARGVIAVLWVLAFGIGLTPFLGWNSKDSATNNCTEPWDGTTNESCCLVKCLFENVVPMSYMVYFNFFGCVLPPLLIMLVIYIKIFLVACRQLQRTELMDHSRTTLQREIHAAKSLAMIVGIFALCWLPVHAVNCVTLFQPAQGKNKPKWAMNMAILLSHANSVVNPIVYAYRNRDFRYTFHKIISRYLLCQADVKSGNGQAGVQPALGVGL

HEK293 [12] = assay: as §2; format: cell-based; details: human, hek293, 100 µM, time 24-48 hrs; how it was run: as §1
[13] = molecular target: T2, Adenosine receptor A2b (Homo sapiens); assay: Displacement of [3H]ZM241385 from A2B adenosine receptor (unknown origin) at 1 uM measured after 60 mins by liquid scintillation counting method relative to control

3',5'-cyclic-AMP phosphodiesterase 4B, sequence (Q07343 whole entry): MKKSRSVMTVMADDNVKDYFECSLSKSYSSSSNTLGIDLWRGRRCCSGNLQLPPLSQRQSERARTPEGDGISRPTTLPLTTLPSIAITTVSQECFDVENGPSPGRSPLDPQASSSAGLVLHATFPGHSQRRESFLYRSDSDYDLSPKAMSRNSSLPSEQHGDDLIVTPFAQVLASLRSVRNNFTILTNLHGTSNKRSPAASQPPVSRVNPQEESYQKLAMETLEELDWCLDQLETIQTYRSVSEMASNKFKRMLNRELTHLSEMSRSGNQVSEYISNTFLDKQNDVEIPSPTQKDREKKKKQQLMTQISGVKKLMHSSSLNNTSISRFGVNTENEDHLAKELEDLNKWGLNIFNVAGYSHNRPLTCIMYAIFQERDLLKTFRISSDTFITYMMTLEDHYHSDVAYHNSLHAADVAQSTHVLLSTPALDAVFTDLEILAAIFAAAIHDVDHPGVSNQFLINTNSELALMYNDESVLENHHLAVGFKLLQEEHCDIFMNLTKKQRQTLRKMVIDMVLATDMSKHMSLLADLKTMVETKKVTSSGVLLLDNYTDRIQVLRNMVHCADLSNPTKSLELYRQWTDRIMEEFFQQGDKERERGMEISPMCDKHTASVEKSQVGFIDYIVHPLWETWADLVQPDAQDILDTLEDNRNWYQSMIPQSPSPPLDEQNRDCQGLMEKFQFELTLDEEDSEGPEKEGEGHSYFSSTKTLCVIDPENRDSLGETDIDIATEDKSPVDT
Adenosine receptor A2a (Homo sapiens), sequence (P29274 whole entry): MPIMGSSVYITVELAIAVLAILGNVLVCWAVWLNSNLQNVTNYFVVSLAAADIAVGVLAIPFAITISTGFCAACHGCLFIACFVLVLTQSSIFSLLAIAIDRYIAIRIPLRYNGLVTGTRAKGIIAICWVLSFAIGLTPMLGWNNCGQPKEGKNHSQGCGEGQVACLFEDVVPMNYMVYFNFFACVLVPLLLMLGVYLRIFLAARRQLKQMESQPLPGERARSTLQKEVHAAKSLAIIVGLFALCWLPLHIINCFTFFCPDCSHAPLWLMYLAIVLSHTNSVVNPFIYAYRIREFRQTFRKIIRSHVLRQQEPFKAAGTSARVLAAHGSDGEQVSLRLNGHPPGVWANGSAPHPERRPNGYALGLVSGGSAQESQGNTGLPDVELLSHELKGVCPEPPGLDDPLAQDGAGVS

SMILES	inhibition [1] [%]	IC50 (MCF7) [µM]	IC50 (U-87 MG [2]) [µM]	viability at 5 µM (U-87 MG [3]) [%]	viability at 10 µM (U-87 MG [4]) [%]	viability at 100 µM [5] [%]	IC50 [6] [µM]	viability at 50 µM (U-87 MG [7]) [%]	viability at 100 µM (U-87 MG [8]) [%]	inhibition [9] [%]	IC50 (HEK293 [10]) [µM]	inhibition [11] [%]	Activity (HEK293 [12]) [%]	inhibition [13] [%]
Cc1nc(-c2ccc(Cl)cc2)sc1C(=O)CSc1nc(N)c(C#N)c(-c2ccccc2)n1	8.7	25.2	11.4	71.1	67.9	> 50	22.1	15.2	4.59	-1.4				
COc1ccc(-c2nc(C)c(C(=O)CSc3nc(-c4ccc(OC)c(OC)c4)c(C#N)c(=O)[nH]3)s2)cc1	2.5	24	12.5	81.2	57.6		17.1	22.2	5.39	8.5	23.3			
COc1ccc(-c2nc(SCC(=O)c3sc(-c4ccccc4)nc3C)[nH]c(=O)c2C#N)cc1OC	10	63.7	15.3	80.8	69.8		> 100	21.4	6.48	12	91.8			
COc1ccc(-c2nc(SCC(=O)c3sc(-c4ccccc4)nc3C)nc(N)c2C#N)cc1	-4.6	27.2	14	68.8	60.8	> 50	33.1	33.8	17.2	0.8				
Cc1nc(-c2ccc(Cl)cc2)sc1C(=O)CSc1nc(N)c(C#N)c(-c2ccc(Cl)cc2)n1	-3.7	12.5	3.42	46.1	37.3		24.1	15.5	1.65	1.8	73			
COc1ccc(-c2nc(C)c(C(=O)CSc3nc(N)c(C#N)c(-c4ccc(OC)cc4)n3)s2)cc1	9	24.3	1.56	35.6	28.7		3.15	13	0.26			49	> 50	18
COc1ccc(-c2nc(C)c(C(=O)CSc3nc(N)c(C#N)c(-c4ccc(Cl)cc4)n3)s2)cc1	1.1	11.2	4.54	51.4	44		0.97	23.1	3.9	-7.1	39.2			
COc1ccc(-c2nc(C)c(C(=O)CSc3nc(N)c(C#N)c(-c4ccccc4)n3)s2)cc1	-2.8	72.1	8.54	61.8	57.8		11.2	16.5	5.25	-2.6			> 50	
